Results gathered from unrelated publications.

| Structure (SMILES) | test system | setting | Tmax [min] |
| --- | --- | --- | --- |
| COc1ccc2c3c1O[C@H]1C[C@@H](OC(=O)c4ccccc4)C=C[C@@]31CCN(C)C2 | rat, brain | intravenous, 5 mg/kg | 4.8 |
| CCCCCCCC(=O)N[C@@H](CCCCN)C(=O)N[C@@H](CCCCN)C(=O)N[C@@H](C)C(=O)N[C@@H](CC(C)C)C(=O)N[C@@H](CCCCN)C(=O)N[C@@H](CC(C)C)C(=O)N[C@@H](C)C(=O)N[C@@H](CCCCN)C(=O)N[C@@H](CCCCN)C(=O)N1CCC[C@H]1C(=O)N[C@@H](CC(C)C)C(=O)N[C@@H](CCCCN)C(=O)N[C@@H](CC(C)C)C(=O)N[C@@H](CC(C)C)C(=O)N[C@@H](CCCCN)C(N)=O | male Sprague-Dawley rat, blood | intravenous, 3 mg/kg, infusion | 40.2 |
| O=C(Nc1cccnn1)N1CCN([C@@H]2CCOc3cc(C(F)(F)F)ccc32)CC1 | male Sprague-Dawley rat, plasma | oral, 1 mg/kg | 40.2 |
| CC(C)(C)[C@H](NC(=O)[C@H](CCONC(=N)N)NC(=O)Cc1ccc(CNC(=N)N)cc1)C(=O)N[C@@H](CCONC(=N)N)C(=O)NCc1ccc(C(=N)N)cc1 | male Sprague-Dawley rat, plasma | intraperitoneal, 2.5 mg/kg | 30 |
| Cc1ncc(C)n2nc(/C=C/c3nc(N4CCCC4)cc(N4CCOCC4)n3)nc12 | male Sprague-Dawley rat, plasma | oral, 0.3 mg/kg | 162 |
| Cl.Cl.O=C(CCN1CCCCC1)c1ccc(-c2ccc(C(=O)CCN3CCCCC3)cc2)cc1 | Sprague-Dawley rat, plasma | intravenous, 5 mg/kg | 1.8 |
| COC(=O)C(NC(=O)c1cn(CCCCCF)c2ccccc12)C(C)(C)C (centres unmarked) | male Sprague-Dawley rat, plasma | subcutaneous, 50 µg/kg | 42.5 |
| CN(C)C(=O)Oc1cc(OC(=O)N(C)C)cc(-c2cc3ccc(O)cc3o2)c1 | male rat, plasma | oral, 5 mg/kg | 94.8 |
